Measurements pooled from the literature.
Compare with care: the assays were run in different laboratories.
Cell line: Vero
Observed: cell growth or viability

COc1ccc(CCNCc2c(N)nc(N)nc2C2CCCCC2)cc1  IC50 (SRB): 21 µM
Cc1ccc(C)n1-c1ccc(C(=O)NNC=O)cc1  IC50 (MTT; 72 h): 211 µM
Nc1c(-c2ccc([N+](=O)[O-])cc2)nc2ccccn12  IC50 (MTT; 48 h): 74 µM
COc1ccc(-c2csc(Nc3ccc4c(O)ncnc4c3)n2)cc1  IC50 (MTT): > 50 µM
Nc1nc(N)c(CNCCc2cccc(F)c2)c(C2CCCCC2)n1  IC50 (SRB): 25 µM
Cc1[nH]c(=O)c(CNC(=O)c2ccc([N+](=O)[O-])o2)c2c1CCCC2  IC50 (MTT; 72 h): > 50 µg/mL
Nc1nc(N)c(CNCCc2ccc(Cl)cc2)c(C2CCCCC2)n1  IC50 (SRB): 23 µM
Cc1ccc(C)n1-c1ccc(-c2nnc(-c3c(Cl)cccc3Cl)[nH]2)cc1  IC50 (MTT; 72 h): 229 µM
Nc1nc(N)c(CNCCc2cccc(Cl)c2)c(C2CCCCC2)n1  IC50 (SRB): 23 µM
NC1=NN(c2ccccc2)C(=O)C1=NNc1ccc(N=Nc2ccccc2)cc1  IC50: 44.6 µM
Nc1ccc(-c2nc3cnccn3c2NC2CCCCC2)cc1  IC50 (MTT; 48 h): 75 µM
NC1=C(Cl)C(=O)c2c(C(O)CO)c[nH]c2C1=O (centres unmarked)  IC50 (MTT; 72 h): > 19.5 µM
CC(C)(C)Nc1c(-c2ccccc2[N+](=O)[O-])nc2ccccn12  IC50 (MTT; 48 h): 78 µM
Cc1ccc(C)n1-c1ccc(-c2nnc(-c3ccc(Br)cc3)[nH]2)cc1  IC50 (MTT; 72 h): 231 µM
Nc1ccccc1-c1nc2cnccn2c1N  IC50 (MTT; 48 h): 78 µM
CO[C@H]1/C=C/O[C@@]2(C)Oc3c(C)c(O)c4c(O)c(c(/C=N/N5CCN(C)CC5)c(O)c4c3C2=O)NC(=O)/C(C)=C\C=C\[C@H](C)[C@H](O)[C@@H](C)[C@@H](O)[C@@H](C)[C@H](OC(C)=O)[C@@H]1C  IC50 (MTT; 48 h): > 1000 µg/mL
Nc1ccc(-c2nc3ccccn3c2NC2CCCCC2)cc1  IC50 (MTT; 48 h): 90 µM
COc1ccc(CCNCc2c(N)nc(N)nc2-c2ccccc2)cc1  IC50 (SRB): > 100 µM
Oc1ncnc2cc(Nc3nc(-c4ccc(F)cc4)cs3)ccc12  IC50 (MTT): > 50 µM
CC(C)(C)Nc1c(-c2ccc(N)cc2)nc2cnccn12  IC50 (MTT; 48 h): 76 µM
Cc1ccc(C)n1-c1ccc(-c2nnco2)cc1  IC50 (MTT; 72 h): 216 µM
COc1cccc2c1C(=O)c1c(O)c3c(c(O)c1C2=O)C[C@@](O)(C(=O)CO)C[C@@H]3O[C@H]1C[C@H](N)[C@H](O)[C@H](C)O1  IC50 (SRB): 0.68 µM
Oc1ccc(-c2csc(Nc3ccc4c(O)ncnc4c3)n2)cc1  IC50 (MTT): > 50 µM
COc1cccc(CCNCc2c(N)nc(N)nc2-c2ccccc2)c1  IC50 (SRB): > 100 µM
Nc1ccc(-c2csc(Nc3ccc4c(O)ncnc4c3)n2)cc1  IC50 (MTT): > 50 µM
N#Cc1nn(-c2ccc(N=Nc3ccccc3)cc2)c(=S)n(-c2ccccc2)c1=O  IC50: 42.3 µM
CN(C)c1ccc(-c2nc3cnccn3c2NC(C)(C)C)cc1  IC50 (MTT; 48 h): > 100 µM
Nc1nc(N)c(CNCCc2ccccc2Cl)c(C2CCCCC2)n1  IC50 (SRB): 21 µM
Nc1c(-c2ccc([N+](=O)[O-])cc2)nc2cnccn12  IC50 (MTT; 48 h): 80 µM
Oc1ncnc2cc(Nc3nc(-c4ccc(Br)cc4)cs3)ccc12  IC50 (MTT): > 50 µM
Cc1[nH]c(=O)c(CNC(=O)c2ccc(C(F)(F)F)o2)c2c1CCCC2  IC50 (MTT; 72 h): > 50 µg/mL
CCc1nc(N)nc(N)c1-c1ccc(Cl)cc1  IC50 (SRB): 27 µM
